Laboratory results reported in ChEMBL document CHEMBL4387745, “Development of bivalent compounds as potential neuroprotectants for Alzheimer's disease” (Bioorg Med Chem Lett, 2019).
Calls of active or inactive are those of the source. The rule behind the calls is not given here.

Assays:
Homo sapiens [1] = species on record: Homo sapiens; test: Neuroprotective activity against tetracycline removal-induced oxidative stress in human MC65 cells assessed as reduction in accumulation of intracellular ROS at 1 uM incubated for 48 hrs by DCFH-DA staining-based fluorescence analysis relative to control; type: functional, cell-based
Method in brief: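 MC65 cells without TC given compound (1 μM) for 48 h, then incubated with DCFH-DA (25 μM) for 1 h. ROS given as percentage of fluorescence intensity relative to +TC control; error bars SEM, Student t-test versus −TC control.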

[2] = Neuroprotective activity against tetracycline removal-induced cytotoxicity in human MC65 cells assessed as increase in cell viability incubated for 72 hrs by MTT assay; type: functional, cell-based; details: MC65, 72 h
Method in brief: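 MC65 cells (C99 expression under tetracycline suppression; cytotoxicity induced by TC removal) treated across a concentration range for 72 h under −TC, with +TC cultures as 100% viability reference. Viability read by MTT. EC50 reported as mean ± SEM of three independent experiments.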

[3] = Metal chelating activity assessed as compound-Zn2+ complex formation at 50 uM after 10 mins by UV-vis spectroscopy
Method in brief: (§1)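 Compound at 50 μM mixed with CuSO₄, FeCl₂ or ZnCl₂ (60 μM) at room temperature for 10 min; UV-vis spectrum then recorded from 300 to 550 nm.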

[4] = Metal chelating activity assessed as compound-Fe2+ complex formation at 50 uM after 10 mins by UV-vis spectroscopy; method in brief: as §1
[5] = Metal chelating activity assessed as compound-Cu2+ complex formation at 50 uM after 10 mins by UV-vis spectroscopy; method in brief: as §1
Homo sapiens [6] = species on record: Homo sapiens; test: Neuroprotective activity against tetracycline removal-induced mitochondrial oxidative stress in human MC65 cells assessed as reduction in accumulation of mitoROS at 0.1 to 1 uM incubated for 48 hrs by MitoSOX red dye-based flow cytometric analysis relative to control; type: functional, cell-based
Method in brief: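 After TC removal, MC65 cells were exposed to compound at 1, 0.3 or 0.1 μM for 48 h, then loaded with MitoSOX (2.5 μM) for 30 min. Mitochondrial ROS expressed as percent fluorescence intensity versus +TC control; error bars SEM, Student t-test versus −TC control.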

Activity [3] | Activity [4] | Activity [5] | Compound | Activity (Homo sapiens [1]) | EC50 [2] | Activity (Homo sapiens [6])
 |  |  | COc1cc(/C=C/C(=O)C(Cc2cn(CCCCC(=O)NCCCN3CCN(CCCNC(=O)CCN4CCN(CCCO[C@H]5CC[C@@]6(C)C(=CC[C@H]7[C@@H]8CC[C@H]([C@H](C)CCCC(C)C)[C@@]8(C)CC[C@@H]76)C5)CC4)CC3)nn2)C(=O)/C=C/c2ccc(O)c(OC)c2)ccc1O | Active | 238 nM | 
 |  |  | COc1cc(/C=C/C(=O)C(Cc2cn(CCNC(=O)CCC(=O)NCCCN3CCN(CCCNC(=O)CO[C@H]4CC[C@@]5(C)C(=CC[C@H]6[C@@H]7CC[C@H]([C@H](C)CCCC(C)C)[C@@]7(C)CC[C@@H]65)C4)CC3)nn2)C(=O)/C=C/c2ccc(O)c(OC)c2)ccc1O | Active | 74.1 nM | 
 |  |  | COc1cc(/C=C/C(=O)C(Cc2cn(CCCCNC(=O)CCC(=O)NCCCN3CCN(CCCNC(=O)CCN4CCN(CCCO[C@H]5CC[C@@]6(C)C(=CC[C@H]7[C@@H]8CC[C@H]([C@H](C)CCCC(C)C)[C@@]8(C)CC[C@@H]76)C5)CC4)CC3)nn2)C(=O)/C=C/c2ccc(O)c(OC)c2)ccc1O | Active | 359 nM | 
 |  |  | COc1cc(/C=C/C(=O)C(Cc2cn(CCNC(=O)CCC(=O)NCCCN3CCN(CCCNC(=O)CCN4CCN(CCCO[C@H]5CC[C@@]6(C)C(=CC[C@H]7[C@@H]8CC[C@H]([C@H](C)CCCC(C)C)[C@@]8(C)CC[C@@H]76)C5)CC4)CC3)nn2)C(=O)/C=C/c2ccc(O)c(OC)c2)ccc1O | Active | 132 nM | 
 |  |  | COc1cc(/C=C/C(=O)C(Cc2cn(CCCCC(=O)NCCCN3CCN(CCCNC(=O)CO[C@H]4CC[C@@]5(C)C(=CC[C@H]6[C@@H]7CC[C@H]([C@H](C)CCCC(C)C)[C@@]7(C)CC[C@@H]65)C4)CC3)nn2)C(=O)/C=C/c2ccc(O)c(OC)c2)ccc1O | Active | 107 nM | 
 |  |  | COc1cc(/C=C/C(=O)C(Cc2cn(CCCCC(=O)NCCCN3CCN(CCCNC(=O)CCC(=O)NCCCN4CCN(CCCNC(=O)CO[C@H]5CC[C@@]6(C)C(=CC[C@H]7[C@@H]8CC[C@H]([C@H](C)CCCC(C)C)[C@@]8(C)CC[C@@H]76)C5)CC4)CC3)nn2)C(=O)/C=C/c2ccc(O)c(OC)c2)ccc1O | Active | 105 nM | 
 |  |  | COc1cc(/C=C/C(=O)C(Cc2cn(CCCCNC(=O)CCC(=O)NCCCN3CCN(CCCNC(=O)CO[C@H]4CC[C@@]5(C)C(=CC[C@H]6[C@@H]7CC[C@H]([C@H](C)CCCC(C)C)[C@@]7(C)CC[C@@H]65)C4)CC3)nn2)C(=O)/C=C/c2ccc(O)c(OC)c2)ccc1O | Active | 140 nM | 
 |  |  | COc1cc(/C=C/C(=O)C(Cc2cn(CCC(=O)NCCCN3CCN(CCCNC(=O)CCC(=O)NCCCN4CCN(CCCNC(=O)CO[C@H]5CC[C@@]6(C)C(=CC[C@H]7[C@@H]8CC[C@H]([C@H](C)CCCC(C)C)[C@@]8(C)CC[C@@H]76)C5)CC4)CC3)nn2)C(=O)/C=C/c2ccc(O)c(OC)c2)ccc1O | Active | 103 nM | 
inactive | Active | Active | COc1cc(/C=C/C(=O)C(Cc2cn(CCC(=O)NCCCN3CCN(CCCNC(=O)CCN4CCN(CCCO[C@H]5CC[C@@]6(C)C(=CC[C@H]7[C@@H]8CC[C@H]([C@H](C)CCCC(C)C)[C@@]8(C)CC[C@@H]76)C5)CC4)CC3)nn2)C(=O)/C=C/c2ccc(O)c(OC)c2)ccc1O | Active | 136 nM | 
inactive | Active | Active | COc1cc(/C=C/C(=O)C(Cc2cn(CCC(=O)NCCCN3CCN(CCCNC(=O)CO[C@H]4CC[C@@]5(C)C(=CC[C@H]6[C@@H]7CC[C@H]([C@H](C)CCCC(C)C)[C@@]7(C)CC[C@@H]65)C4)CC3)nn2)C(=O)/C=C/c2ccc(O)c(OC)c2)ccc1O | Active | 81.9 nM | Dose-dependent effect
